Calls of active or inactive are those of the source. The calls are words filed in the database; no cut-off is given here.
Columns and labels:
[1] = tested on: Human immunodeficiency virus 1; assay: Antiviral activity against single-round HIV1 NLX.Lux-R harboring inactivating mutations in env, vpr and carries firefly luciferase gene in place of nef infected in human HeLa-T4 cells assessed as inhibition of 2 mins magnetic nanopartials-medated infectivity after 48 hrs luciferase assay; format: functional, organism-based; settings: for EC50: Human immunodeficiency virus 1, HeLaT4
In short: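 HeLa-T4 cells infected with virus dialysed against HS buffer (pH 7.3, 24 h, 4°C), plus 1.5% FBS, preincubated 5 min with 0.5 mg/ml magnetite nanoparticles. Added at 1:13 (vol/vol) final, 2 min under ~1 T, washed three or four times. Incubated at 37°C; luciferase read at 48 h.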

[2] = Selectivity index, ratio of CC50 for human HeLa-T4 cells to EC50 for single-round HIV1 NLX.Lux-R harboring inactivating mutations in env, vpr and carries firefly luciferase gene in place of nef; format: toxicity, cell-based; settings: read-out: Ratio CC50/EC50
In short: (§1)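 HeLa-T4 cells infected in duplicate for 2 h with 105 RT-cpm VSV-G-pseudotyped HIV-Luc (MOI ~0.01) with serial drug dilutions, washed and re-fed with the same drug. Luciferase normalized to total protein at 48 h, minus matched integrase-mutant N/N-Luc background. EC50/EC95 by GROWTH fit, ≥3 experiments; CC50 by WST-1 on HeLa-T4; SI = CC50/EC50.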

[3] = tested on: Human immunodeficiency virus 1; assay: Antiviral activity against single-round HIV1 NLX.Lux-R harboring inactivating mutations in env, vpr and carries firefly luciferase gene in place of nef infected in human HeLa-T4 cells assessed as luciferase activity after 48 hrs […]; format: functional, organism-based; settings: Human immunodeficiency virus 1, HeLaT4, 48 h; in short: as §1
[4] = Cytotoxicity against human HeLaT4 cells by WST-1 assay; format: cell-based
In short: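 HeLa-T4 cells grown in DMEM with 10% FBS, 100 IU/ml penicillin and 100 μg/ml streptomycin; drug cytotoxicity measured by WST-1 read-out, with drugs tested up to 100 μM; 50% cytotoxic concentration (CC50) reported.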

[5] = tested on: Human immunodeficiency virus 1; assay: Antiviral activity against single-round HIV1 NLX.Lux-R harboring inactivating mutations in env, vpr and carries firefly luciferase gene in place of nef infected in human HeLa-T4 cells assessed as time required to 50% inhibition of infection at 10 times EC95 by time-of-addition assay; format: functional
In short: (§2)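 Time-of-addition: drug at 10× or 100× EC95 added to HIV-Luc-infected HeLa-T4 cultures at set times after infection. Lysis at 48 h; luciferase as percent of no-drug cells. The time giving 50% inhibition versus the no-drug control was read from the curves.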

[6] = tested on: Human immunodeficiency virus 1; assay: Antiviral activity against HIV1 NL4-3.Luc assessed as infectivity using human PBMC pretreated for 24 hrs followed by exposed to virus after compound washout measured after 2 to 3 days by luciferase assay; format: functional, organism-based
[7] = tested on: Human immunodeficiency virus 1; assay: Ratio of EC50 for HIV1 NL4-3.Luc assessed as infectivity using human MDM pretreated for 24 hrs followed by exposed to virus after compound washout to standard EC50 for HIV1 NL4-3.Luc; format: functional
[8] = tested on: Human immunodeficiency virus 1; assay: Antiviral activity against HIV1 NL4-3.Luc assessed as infectivity using human MDM pretreated for 24 hrs followed by exposed to virus after compound washout measured after 2 to 3 days by luciferase assay; format: functional, organism-based
[9] = tested on: Human immunodeficiency virus 1; assay: Ratio of EC50 for HIV1 NL4-3.Luc assessed as infectivity using human PBMC pretreated for 24 hrs followed by exposed to virus after compound washout to standard EC50 for HIV1 NL4-3.Luc; format: functional
[10] = tested on: Human immunodeficiency virus 1; assay: (§3) Antiviral activity against single-round HIV1 NLX.Lux-R harboring inactivating mutations in env, vpr and carries firefly luciferase gene in place of nef assessed as level of 2 mins magnetic nanopartials-medated infection in human HeLaT4 cells treated for 1 measured after of 3 times compound washout and rewashed 48 hrs post infection by time-of-addition pulse assay; format: functional
In short: (§4)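 Pulse time-of-addition: dialysed virus preincubated with magnetite nanoparticles, added to HeLa-T4 cells, 2 min under ~1 T magnetic field, then washed. At set times after infection, cells pulsed 1 h with 100× EC95 drug, washed three times and cultured drug-free. Lysis at 48 h postinfection; luciferase given as percent of no-drug control.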

[11] = tested on: Human immunodeficiency virus 1; assay: as §3, with “suppression” for “level”, “nanopartials-medated residual” for “nanopartials-medated”, “treated at 100 time EC95” for “treated”, “after 11 hrs” for “after”, “assay relative to untreated control” for “assay”; format: functional; in short: as §4
[12] = tested on: Human immunodeficiency virus 1; assay: Antiviral activity against single-round HIV1 NLX.Lux-R harboring inactivating mutations in env, vpr and carries firefly luciferase gene in place of nef infected in human HeLa-T4 cells assessed as time required to 50% inhibition of infection at 100 times EC95 by time-of-addition assay; format: functional; in short: as §2
[13] = tested on: Human immunodeficiency virus 1; assay: (§5) Ratio of EC50 for single-round HIV1 NLX.Lux-R harboring inactivating mutations in env, vpr and carries firefly luciferase gene in place of nef assessed as level of infection using human HeLaT4 cells pretreated for 24 hrs followed by exposed to virus immediately after 3 times compound washout to standard EC50 for HIV1 NLX.Lux-R; format: functional
In short: (§6)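 HeLa-T4 cells pretreated 24 h with 100× EC95 drug, washed three times, then infected with VSV-G-pseudotyped HIV-Luc at 0, 2, 4, 8 or 12 h after washing. Virus removed by three washes at 2 h; lysis at 48 h. Luciferase normalized to protein, percent of no-drug control, Student's t test. Washout EC50 from immediate infection; ratio to standard EC50; ≥3 experiments in duplicate.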

[14] = tested on: Human immunodeficiency virus 1; assay: (§7) Antiviral activity against single-round HIV1 NLX.Lux-R harboring inactivating mutations in env, vpr and carries firefly luciferase gene in place of nef assessed as level of infection using human HeLaT4 cells pretreated at 100 time EC95 for 24 hrs followed by exposed to virus after 12 hrs of 3 times compound washout relative to untreated control cells; format: functional, organism-based; in short: as §6
[15] = tested on: Human immunodeficiency virus 1; assay: Antiviral activity against single-round HIV1 NLX.Lux-R harboring inactivating mutations in env, vpr and carries firefly luciferase gene in place of nef infected in human HeLa-T4 cells assessed as time required to cause 50% loss in compound potency at 10 times EC95 by time-of-addition assay; format: functional; in short: as §2
[16] = tested on: Human immunodeficiency virus 1; assay: Antiviral activity against HIV1 NL4-3.Luc in human MDM assessed as infectivity treated for 24 hrs by luciferase assay; format: functional, organism-based; settings: Human immunodeficiency virus 1, 24 h
[17] = tested on: Human immunodeficiency virus 1; assay: Antiviral activity against HIV1 NL4-3.Luc in human PBMC assessed as infectivity treated for 24 hrs by luciferase assay; format: functional, organism-based; settings: Human immunodeficiency virus 1, 24 h
[18] = tested on: Human immunodeficiency virus 1; assay: as §5, with “Antiviral activity against” for “Ratio of EC50 for”, “washout” for “washout to standard EC50 for HIV1 NLX.Lux-R”; format: functional, organism-based; settings: Human immunodeficiency virus 1, HeLaT4; in short: as §6
[19] = Drug uptake in human HeLaT4 cells assessed as compound persist measured after 3 times washout at 100 time EC95 for HIV1 for 24 hrs; format: ADME, cell-based; settings: helat4, 24 h; in short: as §6
[20] = tested on: Human immunodeficiency virus 1; assay: as §3, with “treated at 100 time EC95” for “treated”, “after 3 hrs” for “after”, “assay relative to untreated control at 4 hr time point” for “assay”; format: functional; in short: as §4
[21] = tested on: Human immunodeficiency virus 1; assay: as §7, with “virus immediately” for “virus”, “after” for “after 12 hrs of”; format: functional; in short: as §6
[22] = tested on: Human immunodeficiency virus 1; assay: as §3, with “nanopartials-medated residual” for “nanopartials-medated”, “treated at 100 time EC95” for “treated”, “after 3 hrs” for “after”; format: functional; in short: as §4
[23] = tested on: Human immunodeficiency virus 1; assay: as §7, with “2 to 4” for “12”; format: functional; in short: as §6
[24] = tested on: Human immunodeficiency virus 1; assay: as §7, with “8” for “12”; format: functional, organism-based; in short: as §6

SMILES | Activity [1] | EC50 [1] | selectivity ratio [2] | EC50 [3] | EC95 [3] | CC50 [4] | Time [5] | EC50 [6] | Ratio EC50 [7] | EC50 [8] | Ratio EC50 [9] | Ratio EC50 [13] | Time [15] | EC50 [16] | EC95 [16] | EC50 [17] | EC95 [17] | EC50 [18] | Drug uptake [19] | Activity [21] | also measured
O=C1Nc2ccc(Cl)cc2[C@@](C#CC2CC2)(C(F)(F)F)O1 [EFAVIRENZ] | Dose-dependent effect | 1000 nM | 31800 | 1.1 nM | 0.008 µM | 35 µM |  |  |  |  |  |  |  |  |  |  |  |  |  |  | 
COc1cc2c(cc1Cc1cccc(Cl)c1F)c(=O)c(C(=O)O)cn2[C@H](CO)C(C)C [ELVITEGRAVIR] | Dose-dependent effect | 3400 nM | 11700 | 2.9 nM | 0.037 µM | 34 µM | 10.1 h | 36 nM | 50 | 25 nM | 120 | 20.7 | 11.1 h | 0.5 nM | 0.0082 µM | 0.3 nM | 0.0074 µM | 0.06 µM |  |  | EC98.6 [10]: 75 nM; fold change (FC) [11]: 2; Time [12]: 11.3 h; Activity [14]: Active
Cc1ccnc2c1NC(=O)c1cccnc1N2C1CC1 [NEVIRAPINE] |  |  | > 1370 | 73 nM | 0.68 µM | > 100 µM |  | > 100000 nM | >3703 | > 100000 nM | >2439 | >1370 | 7.2 h | 27 nM | 0.64 µM | 41 nM | 0.69 µM | > 100 µM | Not Active | inactive | Activity [20]: 23%
Cc1nnc(C(=O)NC(C)(C)c2nc(C(=O)NCc3ccc(F)cc3)c(O)c(=O)n2C)o1 [RALTEGRAVIR] |  |  | > 1300 | 77 nM | 0.81 µM | > 100 µM | 10.5 h | 3300 nM | 1140 | 4900 nM | 1375 | 547.6 | 10.2 h | 4.3 nM | 0.08 µM | 2.4 nM | 0.048 µM | 4.6 µM |  | 19% | EC91 ([10]; Human immunodeficiency virus 1, HeLaT4): 0.073 µM; fold change (FC) [11]: 2; Time [12]: 12.7 h; Activity [22]: 9%; Activity [23]: 50%
CC(C)OC(=O)OCOP(=O)(CO[C@H](C)Cn1cnc2c(N)ncnc21)OCOC(=O)OC(C)C.O=C(O)/C=C/C(=O)O [TENOFOVIR DISOPROXIL FUMARATE] |  |  | 11700 | 2.9 nM | 0.037 µM | 34 µM |  | 55 nM | 1.2 | 34 nM | 1.2 | 4 |  | 28 nM | 0.52 µM | 46 nM | 0.72 µM | 0.12 µM | Active |  | EC99.6 [10]: 0.95 µM; Activity [14]: Active
Cc1cn([C@H]2C[C@H](N=[N+]=[N-])[C@@H](CO)O2)c(=O)[nH]c1=O [ZIDOVUDINE] |  |  | > 11900 | 8.4 nM | 0.09 µM | > 100 µM |  |  |  |  |  | 59.7 | 4.8 h |  |  |  |  | 4.6 µM | Active | 18% | Activity [24]: inactive; Activity [23]: 40%

Reference: ChEMBL document CHEMBL1687834, “Identification and characterization of persistent intracellular human immunodeficiency virus type 1 integrase strand transfer inhibitor activity” (Antimicrob Agents Chemother, 2011)
